# ChEMBL document CHEMBL1149336, “Fumarranol, a rearranged fumagillin analogue that inhibits angiogenesis in vivo” (J Med Chem, 2006)
# pIC50: −log10 of the molar value. Active and inactive are the calls of the source. The calls are words filed in the database; no cut-off is given here.
# Legend:
# AEC [1] = assay: Antiproliferative activity against BAEC; settings: Bos taurus
# Mus musculus [2] = assay: Inhibition of VEGF and FGF-stimulated angiogenesis in mouse at 90 mg/kg by Matrigel plug assay; format: functional, organism-based; set-up: dose 90 mg/kg
# Summary of the method: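 Matrigel with VEGF and basic FGF injected subcutaneously into mice and left 10 days while new vessels grew in. Compound given at 90 mg/kg/day. Vessel ingrowth was judged by the red colour of the plug and by MAS-trichrome staining of plug slices.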
# Mus musculus [3] = assay: Ulceration in mouse at 90 mg/kg; format: functional, organism-based; set-up: dose 90 mg/kg
# Summary of the method: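 Mice in the VEGF/bFGF matrigel-plug study were dosed at 90 mg/kg/day and their skin was inspected for ulceration.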
# AEC [4] = assay: Antiproliferative activity against BAEC at 100 uM; format: functional, cell-based; settings: Bos taurus
# [5] = target: Methionine aminopeptidase 2 (Homo sapiens) (UniProt P50579); assay: Inhibition of human MetAP2 at 100 uM
# Sequence of Methionine aminopeptidase 2 (Homo sapiens) (P50579 2-478 limits assumed): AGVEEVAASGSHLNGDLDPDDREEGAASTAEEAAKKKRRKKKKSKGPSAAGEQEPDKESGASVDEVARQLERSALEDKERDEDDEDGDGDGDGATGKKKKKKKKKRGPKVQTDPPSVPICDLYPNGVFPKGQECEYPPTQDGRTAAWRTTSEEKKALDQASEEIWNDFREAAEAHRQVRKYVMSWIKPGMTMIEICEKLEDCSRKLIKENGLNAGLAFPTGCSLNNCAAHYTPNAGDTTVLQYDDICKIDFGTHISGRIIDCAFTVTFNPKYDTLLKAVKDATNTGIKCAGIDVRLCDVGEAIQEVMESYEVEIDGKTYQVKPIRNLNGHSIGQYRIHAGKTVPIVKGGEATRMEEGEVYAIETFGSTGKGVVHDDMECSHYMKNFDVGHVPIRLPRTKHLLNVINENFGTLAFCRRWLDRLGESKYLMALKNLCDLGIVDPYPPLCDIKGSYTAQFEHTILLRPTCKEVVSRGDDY
# Mus musculus [6] = assay: Inhibition of VEGF and FGF-stimulated angiogenesis in mouse at 30 mg/kg by Matrigel plug assay; format: functional, organism-based; set-up: dose 30 mg/kg
# Summary of the method: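 Mice received subcutaneous matrigel containing VEGF and basic FGF, with the agent dosed at 30 mg/kg/day. After 10 days, vessel ingrowth into the plug was judged by the plug's red colour and by MAS-trichrome staining of matrigel slices to visualize blood vessels.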
# Mus musculus [7] = assay: Ulceration in mouse at 30 mg/kg; format: functional, organism-based; set-up: dose 30 mg/kg
SMILES,pIC50 (AEC [1]),Activity (AEC [4]),Activity [5],other results
CO[C@@H]1C(=O)CC[C@](O)(C=O)[C@H]1[C@@]1(C)O[C@@H]1CC=C(C)C [FUMAGALONE],7.28,–,–,–
CO[C@]12C(=O)CC[C@@]1(CO)C2[C@@]1(C)O[C@@H]1CC=C(C)C (stereo not given in full) [FUMARRANOL],7.47,–,–,Activity (Mus musculus [2]): Active; Activity (Mus musculus [3]): inactive
CO[C@]12C(=O)CC[C@@]1(CO)C2C(C)CCC=C(C)C (stereo not given in full),5.40,–,–,–
CO[C@]12C(=O)CC[C@@]1(CN1C(=O)c3ccccc3C1=O)C2[C@@]1(C)O[C@@H]1CC=C(C)C (stereo not given in full),–,inactive,inactive,–
COC[C@@]12CCC(=O)[C@]1(OC)C2[C@@]1(C)O[C@@H]1CC=C(C)C (stereo not given in full),–,inactive,inactive,–
CO[C@]12C(=O)CC[C@@]1(CO)[C@H]2/C(C)=C/CC=C(C)C,5.75,–,–,–
CO[C@@H]1[C@H](OC(=O)NC(=O)CCl)CC[C@]2(CO2)[C@H]1[C@@]1(C)O[C@@H]1CC=C(C)C [O-CHLOROACETYLCARBAMOYLFUMAGILLOL],10.43,–,–,Activity (Mus musculus [6]): Active; Activity (Mus musculus [7]): Active
CO[C@]12C(=O)CC[C@@]1(C=O)C2[C@@]1(C)O[C@@H]1CC=C(C)C (stereo not given in full),6.43,–,–,–
CO[C@@]12C([C@@]3(C)O[C@@H]3CC=C(C)C)[C@]1(CO)CC[C@H]2O (stereo not given in full),–,inactive,inactive,–
CO[C@]12C(=O)/C(=C/c3ccco3)C[C@@]1(CO)C2[C@@]1(C)O[C@@H]1CC=C(C)C (stereo not given in full),–,inactive,inactive,–
CCOC(=O)CCCC/C=C/C[C@H]1O[C@]1(C)C1[C@]2(CO)CCC(=O)[C@]12OC (stereo not given in full),–,inactive,inactive,–
